In assay [1] the test system is Spinacia oleracea. Briefly: Inhibition of photosynthesis in isolated Spinacia oleracea (spinach) chloroplasts assessed as reduction in light-driven ferricyanide reduction at 10 uM. Format: functional. In short, it runs like this:
(§1)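 Thylakoid membranes from market spinach leaves, homogenized in ice-cold Tricine-NaOH pH 8.0 with NaCl, MgCl2 and 0.4 M sucrose. Osmotically swollen, kept on ice in the dark. Portions with 20 μg chlorophyll incubated at 24 °C with 1 mM K3Fe(CN)6. Run under saturating light (800 μmol m⁻² s⁻¹), A420 read every 30 s for 10 min. Triplicate; percent inhibition versus untreated controls.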

For assay [2], the system named is Spinacia oleracea. The experiment in a line: Inhibition of photosynthesis in isolated Spinacia oleracea (spinach) chloroplasts assessed as reduction in light-driven ferricyanide reduction at 5 uM. The assay is classed as functional. In short, it runs like this:
as §1

Active and inactive are the calls of the source. The calls are words filed in the database; no cut-off is given here.

Consider `O=C1O/C(=C\c2ccccc2F)C=C1Cc1ccccc1`, for which the inhibition – broadly, the drop in the measured response relative to a control, in per cent – in the assay with Spinacia oleracea [1] was found to be 49.5%; in the assay on Spinacia oleracea [2], 24.5%.
For `O=C1O/C(=C\c2ccc(Cl)cc2)C=C1Cc1ccccc1`, the inhibition with Spinacia oleracea [1] is 5.8%. Further, the inhibition entry in the assay on Spinacia oleracea [2] was “inactive”.
Take `O=C1O/C(=C\c2cccc(Cl)c2)C=C1Cc1ccccc1`: the results for the inhibition in the assay on Spinacia oleracea [1] and with Spinacia oleracea [2] were 20.3% and 5.8%, respectively.
For the compound `O=C1O/C(=C\c2cccc(F)c2)C=C1Cc1ccccc1`, the inhibition with Spinacia oleracea [1] was found to be 28.8%; with Spinacia oleracea [2], 9.5%.
`N#Cc1ccc(/C=C2/C=C(Cc3ccccc3)C(=O)O2)cc1`: the inhibition result in the assay on Spinacia oleracea [1] and with Spinacia oleracea [2] was “inactive” in each case.
`Cc1cccc(/C=C2/C=C(Cc3ccccc3)C(=O)O2)c1`: the values for the inhibition in the assay on Spinacia oleracea [1] and in the assay with Spinacia oleracea [2] were 16.7% and 8%, respectively.
On to `O=C1O/C(=C\c2ccc(O)cc2)C=C1Cc1ccccc1`, for which, in the assay on Spinacia oleracea [1], the inhibition worked out at 6.5%. Besides, in the assay on Spinacia oleracea [2], the inhibition result was “inactive”.
`O=C1O/C(=C\c2cccc(C(F)(F)F)c2)C=C1Cc1ccccc1`: the inhibition in the assay with Spinacia oleracea [1] was 49.9%; with Spinacia oleracea [2] it was 27.3%.
Take `COc1ccc(/C=C2/C=C(Cc3ccccc3)C(=O)O2)cc1O`: the inhibition entry in the assay on Spinacia oleracea [1] and in the assay on Spinacia oleracea [2] was “inactive” in each case.
In the case of `CN(C)c1ccc(/C=C2/C=C(Cc3ccccc3)C(=O)O2)cc1`, the inhibition is 7.1% in the assay with Spinacia oleracea [1] and 5.7% with Spinacia oleracea [2].
On to `O=C1O/C(=C\c2ccc(F)cc2)C=C1Cc1ccccc1`, for which the inhibition with Spinacia oleracea [1] turned out to be 25.6%; in the assay on Spinacia oleracea [2] it was 9.2%.
On to `O=C1O/C(=C\c2cccc(Br)c2)C=C1Cc1ccccc1`, for which the inhibition with Spinacia oleracea [1] turned out to be 22.6%; in the assay with Spinacia oleracea [2] it was 13.8%.
Regarding `O=C1O/C(=C\c2ccccc2)C=C1Cc1ccccc1`, the results for the inhibition in the assay with Spinacia oleracea [1] and in the assay with Spinacia oleracea [2] were 29.2% and 12.7%, respectively.
As for `O=C1O/C(=C\c2cccc(O)c2)C=C1Cc1ccccc1`, in the assay on Spinacia oleracea [1], the inhibition amounted to 6.9%. Also, the inhibition entry with Spinacia oleracea [2] is “inactive”.
For the compound `O=C1O/C(=C\c2ccc(-c3ccccc3)cc2)C=C1Cc1ccccc1`, the inhibition entry with Spinacia oleracea [1] and with Spinacia oleracea [2] was “inactive” throughout.
Consider `Cc1ccccc1/C=C1/C=C(Cc2ccccc2)C(=O)O1`, for which the figures for the inhibition with Spinacia oleracea [1] and with Spinacia oleracea [2] were 26% and 16.7%, respectively.
On to `O=C1O/C(=C\c2ccc(Br)cc2)C=C1Cc1ccccc1`, for which the inhibition result in the assay on Spinacia oleracea [1] and in the assay with Spinacia oleracea [2] was “inactive” in each case.
With `Cc1ccc(/C=C2/C=C(Cc3ccccc3)C(=O)O2)cc1`, the inhibition with Spinacia oleracea [1] amounted to 8%. The inhibition entry in the assay on Spinacia oleracea [2] was “inactive”.
As to `CCc1ccc(/C=C2/C=C(Cc3ccccc3)C(=O)O2)cc1`, the figures for the inhibition in the assay on Spinacia oleracea [1] and in the assay on Spinacia oleracea [2] were 50.7% and 40.6%, respectively.
For the compound `CN(C)C(=O)Nc1ccc(Cl)c(Cl)c1`, the results for the inhibition in the assay on Spinacia oleracea [1] and with Spinacia oleracea [2] were 95.1% and 93.2%, respectively.
With `COc1ccc(OC)c(/C=C2/C=C(Cc3ccccc3)C(=O)O2)c1`, the figures for the inhibition in the assay on Spinacia oleracea [1] and with Spinacia oleracea [2] were 43.5% and 30.3%, respectively.
Take `N#Cc1cccc(/C=C2/C=C(Cc3ccccc3)C(=O)O2)c1`: the inhibition entry in the assay with Spinacia oleracea [1] and with Spinacia oleracea [2] was “inactive” in each case.
For the compound `O=C1O/C(=C\c2cccc([N+](=O)[O-])c2)C=C1Cc1ccccc1`, the inhibition in the assay on Spinacia oleracea [1] stood at 39.5%; in the assay with Spinacia oleracea [2], 30%.
With `CN(C)c1cccc(/C=C2/C=C(Cc3ccccc3)C(=O)O2)c1`, the inhibition with Spinacia oleracea [1] turned out to be 38.6%; with Spinacia oleracea [2] it was 10.9%.
In the case of `O=C1O/C(=C\c2ccccc2Cl)C=C1Cc1ccccc1`, the inhibition with Spinacia oleracea [1] was determined as 30.8%; in the assay with Spinacia oleracea [2], 19.4%.
On to `O=C1O/C(=C\c2ccccc2C(F)(F)F)C=C1Cc1ccccc1`, for which the figures for the inhibition in the assay on Spinacia oleracea [1] and in the assay with Spinacia oleracea [2] were 44.9% and 23.3%, respectively.
As for `COc1ccc(/C=C2/C=C(Cc3ccccc3)C(=O)O2)cc1`, the inhibition in the assay on Spinacia oleracea [1] is 15%; in the assay with Spinacia oleracea [2] it was 8.5%.
Take `O=C1O/C(=C\c2ccc([N+](=O)[O-])cc2)C=C1Cc1ccccc1`: the inhibition with Spinacia oleracea [1] worked out at 57.8%; with Spinacia oleracea [2], 49.8%.
`O=C1O/C(=C\c2ccc(C(F)(F)F)cc2)C=C1Cc1ccccc1`: the values for the inhibition with Spinacia oleracea [1] and in the assay on Spinacia oleracea [2] were 55.5% and 34%, respectively.
With `O=C1O/C(=C\c2ccccc2Br)C=C1Cc1ccccc1`, the inhibition with Spinacia oleracea [1] was found to be 21.8%. In the assay on Spinacia oleracea [2], the inhibition result was “inactive”.
Taken in the same sequence, the figures for `O=C1O/C(=C\c2c(F)c(F)c(F)c(F)c2F)C=C1Cc1ccccc1` were 6.6% and “inactive”.
Take `CN(C)c1ccc(/C=C2/C=C(Cc3ccccc3)C(=O)O2)c(Cl)c1`: the inhibition in the assay with Spinacia oleracea [1] was 25.4%; with Spinacia oleracea [2], 13.8%.
The corresponding values for `O=C1O/C(=C\c2ccccc2O)C=C1Cc1ccccc1` are “inactive” and “inactive”.
For `COc1cc(OC)c(/C=C2\C=C(Cc3ccccc3)C(=O)O2)c(OC)c1`, the inhibition was found to be 43.6% in the assay with Spinacia oleracea [1] and 25.2% with Spinacia oleracea [2].

For the origin of these results see ChEMBL document CHEMBL3045564, “Synthesis of photosynthesis-inhibiting nostoclide analogues” (J Agric Food Chem, 2008).
